About 1,100 (0.35%) of roughly 310,000 compounds were called active.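 The calls were made as follows: active = fluorescence ratio B-score, a plate-corrected score, at least three library SD, with initial intensity B-score within 5 SD; inactive = the rest.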 The entries come from a sample that favours actives as a whole.

Sequence of Potassium voltage-gated channel subfamily KQT member 1 (Homo sapiens) (P51787 whole entry, looked up): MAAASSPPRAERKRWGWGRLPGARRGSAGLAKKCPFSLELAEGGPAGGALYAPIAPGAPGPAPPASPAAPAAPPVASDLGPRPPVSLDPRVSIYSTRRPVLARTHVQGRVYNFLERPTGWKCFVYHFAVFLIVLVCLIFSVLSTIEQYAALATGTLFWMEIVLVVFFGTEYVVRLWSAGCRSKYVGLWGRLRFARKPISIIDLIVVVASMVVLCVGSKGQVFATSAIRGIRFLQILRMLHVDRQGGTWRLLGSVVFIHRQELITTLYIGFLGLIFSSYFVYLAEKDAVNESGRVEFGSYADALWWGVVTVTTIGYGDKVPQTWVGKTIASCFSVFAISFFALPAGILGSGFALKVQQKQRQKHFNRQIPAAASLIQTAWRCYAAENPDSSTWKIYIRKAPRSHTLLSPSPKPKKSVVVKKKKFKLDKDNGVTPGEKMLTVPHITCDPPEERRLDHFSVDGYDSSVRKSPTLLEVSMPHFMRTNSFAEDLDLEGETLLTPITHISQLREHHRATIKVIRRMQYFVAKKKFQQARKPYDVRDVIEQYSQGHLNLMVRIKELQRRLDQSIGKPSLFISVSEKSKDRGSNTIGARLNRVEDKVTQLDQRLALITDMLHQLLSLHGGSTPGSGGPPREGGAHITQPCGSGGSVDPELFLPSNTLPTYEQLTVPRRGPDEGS

The test concerns the target Potassium voltage-gated channel subfamily KQT member 1 (Homo sapiens) (UniProt P51787). Briefly: human KCNQ1 current enhancers – cell-based, thallium flux, high-throughput, primary screen (AID 2648). The conditions noted are these: CHO-K1 KCNQ1, thallium flux FluxOR fluorescence, at 10 µM; active compounds read high. The method, boiled down: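 assay system = CHO-K1 cells stably expressing KCNQ1 | medium = assay buffer, equal DMSO in all wells | timing = 37 °C overnight plating, 90-min dark dye load, 20-min compound pretreatment | measured by = kinetic FluxOR thallium fluorescence, 10-s 1-Hz baseline, 110-s post-stimulus read | measure = fluorescence change relative to baseline, converted to B score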
With `COC(=O)C1=C(C(=O)OC)[C@@H]2N(C)c3ccccc3[C@@]23C[C@@H](C(=O)OC)N(C(=O)c2ccco2)C3=N1`, the B-score result is “inactive”.

Regarding `CS(=O)(=O)c1sc(C(=O)NC(=S)Nc2ccc(OC(F)(F)F)cc2)c2c1C=CCC2`, the B-score was 11 (active).

With `CCOc1ccc(C(c2c(C)[nH][nH]c2=O)c2c(C)[nH][nH]c2=O)cc1OCC`, the B-score result is “inactive”.

For `C=CCn1c(Cn2nnc3ccccc32)nnc1SCC(=O)N/N=C/c1cc(Br)cc(OC)c1O`, the B-score entry was “inactive”.

Turning to `CSc1ncccc1C(=O)Nc1ccc(C)cn1`, the B-score entry is “inactive”.

With `COc1cccc2sc(Nc3nc(C)c(C(C)=O)s3)nc12`, the B-score entry is “inactive”.

With `COP1(=O)C[C@@H](O)[C@@H](O)[C@@H](COCc2ccccc2)O1` (some centres not stated), the B-score result is “inactive”.

In the case of `Cc1ccc(S(=O)(=O)Nc2ccc3ncccc3c2)cc1`, the B-score result was “inactive”.

For the compound `N#Cc1nc(N)nc(N(c2ccccc2)c2ccccc2)n1`, the B-score entry is “inactive”.

For `CCOc1ccc(Br)cc1S(=O)(=O)Nc1cccc(S(=O)(=O)N(CC)CC)c1`, the B-score result was “inactive”.

For the compound `CN(CC(=O)Nc1ccccc1C(F)(F)F)C(=O)Cc1ccccc1F`, the B-score entry is “inactive”.

Turning to `COc1ccc(C(=O)n2nc(-c3ccc(C)cc3)nc2N)cc1OC`, the B-score entry was “inactive”.

Regarding `CN(c1ccccn1)c1ncnc2[nH]ncc12`, the B-score entry is “inactive”.

Regarding `CCc1ccc(NC(=O)COC(=O)c2cccs2)cc1`, the B-score entry is “inactive”.

Take `Cc1cccc(NC(=S)NCCN(C2CCCCC2)C2CCCC2)c1`: the B-score entry is “inactive”.

In the case of `O=C(Cn1cncn1)N/N=C/c1c2ccccc2cc2ccccc12`, the B-score result was “inactive”.

In the case of `C/C(=N/NC(=S)Nc1ccccc1)c1ccc2c(c1)OCO2`, the B-score entry was “inactive”.

In the case of `O=C(N1CCCCC1)N1CCN(C(=O)N2CCCCC2)CC1`, the B-score is 10 (active).

Turning to `COc1cc(Br)cc(/C=N/c2ncn[nH]2)c1O`, the B-score is 12 (active).

Take `c1ccc(-c2cc3c(NCC4COc5ccccc5O4)ncnc3s2)cc1` (configuration not stated): the B-score entry was “inactive”.

For the compound `O=C(NCCN1CCOCC1)[C@H](Cc1ccccc1)N1C(=O)c2ccccc2C1=O`, the B-score is 11 (active).

Turning to `CC1CCN(S(=O)(=O)c2ccc(NC(=O)C3CC(=O)N(c4ccccc4)C3)cc2)CC1` (configuration not stated), the B-score entry was “inactive”.

As to `O=C(COC(=O)c1ccccc1Br)Nc1nnc(-c2ccccc2)o1`, the B-score entry was “inactive”.

`O=c1c2ccccc2[nH]c(=S)n1CCN1CCC(=C(c2ccc(F)cc2)c2ccc(F)cc2)CC1`: the B-score result was “inactive”.

With `Cc1cccc(C(=O)Nc2ccc(C(=O)/C=C/c3cccs3)cc2)c1`, the B-score result was “inactive”.

For the compound `Cc1ccc(/C=N/NC(=O)CSc2ccccn2)o1`, the B-score entry was “inactive”.

On to `COc1cc2ccccc2cc1C(=O)N(CCN(C)C)c1nc2c(F)cccc2s1`, for which the B-score entry was “inactive”.

As for `O=c1c2cc(Br)ccc2nc(-c2cccc(Cl)c2)n1O`, the B-score was 89 (active).

Take `O=C1CCCc2c1nc(-c1cccc(Cl)c1)n2O`: the B-score result was “inactive”.

`COc1cc(C(=O)NCC(=O)NCCSc2ccc(Br)cc2)cc(OC)c1OC`: the B-score result is “inactive”.

For the compound `CC(CC(=O)Nc1ccccc1)n1ccnc1` (configuration not stated), the B-score entry is “inactive”.

On to `Fc1cc(F)c2nc(Nc3nc4c(F)cccc4s3)sc2c1`, for which the B-score was 37 (active).

Take `O=C(CSc1nncn1-c1cccnc1)N1CCOCC1`: the B-score result was “inactive”.

For `Cc1cccc(NC(=S)NC(=O)c2ccc(Br)o2)c1`, the B-score was 25 (active).

For the compound `CCCC(=O)n1nc(-c2ccccc2)nc1N`, the B-score is 20 (active).

As to `O=C(NC1=NCCS1)[C@H](Cc1ccccc1)N1C(=O)c2ccccc2C1=O`, the B-score entry was “inactive”.

As to `OC(CNCc1ccc(Cl)c(Cl)c1)c1ccccc1` (configuration not stated), the B-score result is “inactive”.

For `Cc1ccc(OS(=O)(=O)c2ccc(-c3csc(C)n3)s2)c(C)c1`, the B-score result is “inactive”.

Turning to `O=C(Nc1ccccc1)c1cc2ccccc2[nH]1`, the B-score result is “inactive”.

Take `COC(=O)c1sccc1NS(=O)(=O)c1ccc(F)cc1F`: the B-score result is “inactive”.

In the case of `CCCCn1c(=S)[nH]c2ccccc2c1=O`, the B-score is 18 (active).

On to `Cc1cccc(/C(N)=N/OC(=O)c2ccccc2Cl)c1`, for which the B-score entry was “inactive”.

Consider `Cc1ccc(N(CC(=O)NC2CCCCC2)C(=O)CCCC(=O)Nc2ccccn2)c(C)c1`, for which the B-score entry was “inactive”.

With `CN(C)c1nc(=Nc2cccc(Cl)c2)ss1`, the B-score is 12 (active).

Regarding `CN(/N=C/c1ccccc1)C(=S)c1ccccc1`, the B-score result was “inactive”.

`Cc1cc(Nc2cc(N3CCN(C)CC3)nc(Sc3ccc(NC(=O)C4CC4)cc3)n2)n[nH]1`: the B-score was 7 (active).

For `COC(=O)c1sccc1NC(=O)COc1ccc(Cl)cc1`, the B-score entry is “inactive”.

On to `O=C1NC(c2cccc(Cl)c2)Nc2ccccc21` (configuration not stated), for which the B-score entry is “inactive”.

For the compound `CC(=O)c1c(C)[nH]c(C(=O)OCC(=O)Nc2sc3c(c2C#N)CCCC3)c1C`, the B-score entry is “inactive”.

With `CCCc1nc2sc3c(c2c(=O)n1NC(=O)CCCl)CCCC3`, the B-score entry was “inactive”.

Take `COc1cccc2sc(N(CCCN(C)C)C(=O)C(c3ccccc3)c3ccccc3)nc12`: the B-score result is “inactive”.

Consider `FC(F)(F)Oc1ccc(NC(=S)NCc2ccccc2)cc1`, for which the B-score entry was “inactive”.

As for `Cn1nnnc1-c1cc(Cl)cc(Cl)c1`, the B-score result is “inactive”.

Take `COc1ccc(-n2cc(-c3ccccc3)c3c(=S)nc[nH]c32)cc1`: the B-score was 8 (active).

Take `CN(C)CCCn1c(=O)n(Cc2ccccc2)c(=O)c2c3c(sc21)CCCCC3`: the B-score result was “inactive”.

For the compound `COC(=O)C1CCN(C(=O)c2ccc3oc(Cc4ccc(Cl)cc4)nc3c2)CC1`, the B-score result was “inactive”.

With `CCn1c(O)c(N=NC2=NC(=O)CS2)c2cc(C)ccc21`, the B-score was 11 (active).

Turning to `O=C(NCCc1ccco1)C(=O)NCCC1CCCCN1S(=O)(=O)c1ccccc1` (configuration not stated), the B-score result is “inactive”.

Turning to `CN(Cc1cccs1)C(=O)Cc1c[nH]c2ccccc12`, the B-score entry was “inactive”.

For the compound `COC(=O)c1sc(NC(=O)c2csc3c2CCCC3)nc1C`, the B-score result is “inactive”.

Consider `CCc1ccc(NC(=O)C(=O)NNC(=O)c2cccs2)cc1`, for which the B-score is 54 (active).

Regarding `Cc1cccc(OCC(=O)NC(=S)Nc2ccccc2N2CCOCC2)c1`, the B-score entry is “inactive”.

`CCOC(=O)c1c(NC(=S)Nc2ccccc2)sc2c1CCN(C)C2`: the B-score result is “inactive”.

Consider `O=C(C1=C(O)C(=O)N(CCOCCO)C1c1ccccn1)c1cccs1` (configuration not stated), for which the B-score result is “inactive”.

Regarding `Cc1ccc(S(=O)(=O)N(CC(=O)NCCSC2CCCCC2)c2ccccc2F)cc1`, the B-score entry is “inactive”.

Take `CC(C)NC(=O)C(c1ccc(F)cc1)N(C(=O)CCC(=O)Nc1ccccn1)c1ccccc1F` (configuration not stated): the B-score entry was “inactive”.

Turning to `CC(=O)Nc1ccc(S(=O)(=O)N2CCC(C(=O)NC3CC3)CC2)cc1`, the B-score entry is “inactive”.

`COc1ccc(C(=O)C2CCCN(C(=O)c3cnsn3)C2)c(C)c1` (configuration not stated): the B-score entry is “inactive”.

Take `S=C(NCC1COc2ccccc2O1)Nc1ccc(Br)cc1` (configuration not stated): the B-score entry is “inactive”.

In the case of `CCOC(=O)c1ccc(Nc2cc3ccccc3c(=O)[nH]2)cc1`, the B-score entry was “inactive”.

For the compound `CC(Oc1cccc(Cl)c1)C(=O)Nc1ccc(S(=O)(=O)Nc2ncccn2)cc1` (configuration not stated), the B-score result was “inactive”.

With `COc1ccc(/C=C2/S/C(=N/N=C3\CC4CCC3(C)C4(C)C)NC2=O)cc1` (configuration not stated), the B-score was 23 (active).

With `O=S(=O)(Nc1cccc(-c2ccc(N3CCOCC3)nn2)c1)c1ccc(Cl)c(Cl)c1`, the B-score entry was “inactive”.

Turning to `Cc1oc2cc3oc(=O)ccc3cc2c1C`, the B-score entry is “inactive”.

Take `CCC1(C)Cc2c(sc3nc(SC)[nH]c(=O)c23)CO1` (configuration not stated): the B-score entry is “inactive”.

On to `CN(C(=O)c1c(Cl)cnn1C)C12CC3CC(CC(C3)C1)C2`, for which the B-score entry was “inactive”.

Take `C/C(=N\NC(=S)Nc1ccc(C)cc1)c1cc2ccccc2o1`: the B-score is 28 (active).

Take `Cc1ccn2c(=O)c(C(=O)NCCC3=CCCCC3)c(O)nc2c1`: the B-score entry was “inactive”.

`CC(C)COC(=O)C1C2C=CC3(CN(C(C)c4ccc(Br)cc4)C(=O)C13)O2` (configuration not stated): the B-score result was “inactive”.

`Nc1ncnc(Nc2cccc(Cl)c2Cl)n1`: the B-score entry was “inactive”.

On to `Cc1ccc(CNC(=O)[C@@H](NC(=O)Cc2ccccc2)C(C)C)cc1`, for which the B-score result was “inactive”.

With `O=S(=O)(ON(c1ccccc1)S(=O)(=O)c1ccccc1)c1ccccc1`, the B-score result was “inactive”.

With `O=C(Nc1ccc(CN2CCOCC2)cc1)c1cc(Cl)ccc1Cl`, the B-score result was “inactive”.

As to `N#CCc1ccc(OC(=O)c2cccnc2)cc1`, the B-score result is “inactive”.

On to `O=C(CSc1nccc(=O)[nH]1)Nc1ccc(N2CCOCC2)c(Cl)c1`, for which the B-score result is “inactive”.

With `FC(F)(F)c1ccc(CN2C[C@@H]3C(c4ccccc4)C4(c5ccccc5)CC3(C4)[C@H]2c2ccccc2)cc1` (some centres not stated), the B-score result is “inactive”.

On to `CC(=O)N(CCCN(C)C)c1nc2ccc(C)cc2s1`, for which the B-score result was “inactive”.

On to `Cc1ccc(C(=O)NC(=S)Nc2ccccc2C)cc1`, for which the B-score entry is “inactive”.

As to `CCOc1ccc(N=C2NC(=O)S/C2=C\c2ccc(O)cc2)cc1`, the B-score entry is “inactive”.

For the compound `COc1cccc(NC(=S)NC(=O)c2c(Cl)c(C)nn2C)c1`, the B-score was 8 (active).

With `O=C(Nc1ccc(F)c([N+](=O)[O-])c1)C1CCCO1` (configuration not stated), the B-score result is “inactive”.

In the case of `O=C1c2ccccc2NC(c2ccc(-c3cccc(Cl)c3)o2)N1O` (configuration not stated), the B-score was 10 (active).

Take `COc1ccc(C(=O)NNC(=S)NC(=O)c2ccccc2[N+](=O)[O-])cc1`: the B-score result is “inactive”.

Consider `COCC(=O)N1CCc2ccc(NC(=O)c3ccccc3Cl)cc2C1`, for which the B-score entry was “inactive”.

Consider `O=C(NNC(=S)NC1CCCCC1)c1ccccc1Cl`, for which the B-score result is “inactive”.

As to `COC(=O)Cn1c2ccc(C)cc2c2nc(C)sc21`, the B-score entry is “inactive”.

In the case of `Cc1ccc(O)c(NC(=S)NC(=O)COc2ccc(Br)cc2)c1`, the B-score is 8 (active).

On to `c1ccc(NCc2cccc3ccccc23)nc1`, for which the B-score entry is “inactive”.

For `CCOC(=O)c1c(NC(=O)C2(C)Cc3ccccc3C(=O)O2)sc2c1CCCC2` (configuration not stated), the B-score entry was “inactive”.

As to `COC(=O)Cc1cnc(NC(=O)CSc2nc(C(C)C)cc(=O)[nH]2)s1`, the B-score entry was “inactive”.

`O=c1/c(=C/c2ccc(CNS(=O)(=O)c3ccccc3)o2)sc2n1CCN=2`: the B-score entry was “inactive”.

On to `Cc1c(N=Nc2ccc(N(C)C)cc2)c(=O)n(-c2ccccc2)n1C`, for which the B-score entry is “inactive”.

`COc1cccc(NC(=S)NCc2ccccn2)c1`: the B-score entry is “inactive”.

For `O=C(Nc1nnc(-c2ccc(Cl)cc2)o1)c1ccccc1Br`, the B-score was 8 (active).

For the compound `S=c1[nH]c2ccccc2c2ccccc12`, the B-score is 7 (active).

As for `O=C(CCN1C(=O)c2ccccc2C1=O)NCCN1CCOCC1`, the B-score entry is “inactive”.

`Cn1c2ccccc2c2cc(/C=C(\NC(=O)c3ccccc3)C(=O)NCC(=O)O)ccc21`: the B-score result was “inactive”.

Take `O=C(N/N=C/c1cccnc1)c1cc2ccccc2cc1O`: the B-score entry is “inactive”.

Consider `[O-][n+]1c2c(nn1-c1ccc(Cl)c(Cl)c1)-c1nonc1CC2`, for which the B-score entry is “inactive”.

With `CC(C)c1ccc2c(c1)c(SC(C)(C)C)c(CC(C)(C)C(=O)O)n2Cc1ccc(Cl)cc1`, the B-score is 44 (active).

With `COc1ccc(C(=O)NNC(=S)NC(=O)c2ccccc2)cc1`, the B-score was 10 (active).

Consider `CCOc1cc(C)c(S(=O)(=O)NCc2ccccn2)cc1C`, for which the B-score result is “inactive”.

In the case of `Cc1ccc(/C=N/NC(=O)c2cc3ccccc3cc2O)o1`, the B-score is 41 (active).

As to `CCCCNC(=O)CCn1c(=S)[nH]c2cc3c(cc2c1=O)OCO3`, the B-score entry is “inactive”.

As for `Cc1ccc(C)c(NC(=O)C(OC(=O)c2ccc(C)s2)c2ccccc2)c1` (configuration not stated), the B-score entry was “inactive”.

As for `C/C(Cl)=C\Cn1c(Nc2cccc(C)c2)nc2c1c(=O)n(C)c(=O)n2C`, the B-score entry was “inactive”.

As to `COc1ccc(NC(=O)C(=O)NCC(c2ccco2)N2CCc3ccccc3C2)cc1` (configuration not stated), the B-score result is “inactive”.

Source of the values: PubChem BioAssay AID2648 (Johns Hopkins Ion Channel Center, 2010).
